# HCT116 bCat-KO – beta-catenin-lacking colon tumor cell growth suppression; HCT116 beta-catenin knockout viability, CellTiter-Glo, 60 h; active compounds read low; viability, % at 10 µM; 140,000 compounds, 1.5% hits; AID 818;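 active means viability at or under a set limit, the compound median less 4 SD, cut at about 6% in these data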
# PMI act hi M6P – activators of human phosphomannose isomerase at near-saturating mannose 6-phosphate; activation factor at 20 µM; P34949; coupled PMI enzyme assay, resazurin fluorescence, 20 min; active compounds read high; 1 = untreated enzyme, 0 = substrate-free blank; 190,000 compounds, 0.34% hits;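 active means activation factor of 2 or more at 20 µM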
# Target sequence (P34949 whole entry, looked up): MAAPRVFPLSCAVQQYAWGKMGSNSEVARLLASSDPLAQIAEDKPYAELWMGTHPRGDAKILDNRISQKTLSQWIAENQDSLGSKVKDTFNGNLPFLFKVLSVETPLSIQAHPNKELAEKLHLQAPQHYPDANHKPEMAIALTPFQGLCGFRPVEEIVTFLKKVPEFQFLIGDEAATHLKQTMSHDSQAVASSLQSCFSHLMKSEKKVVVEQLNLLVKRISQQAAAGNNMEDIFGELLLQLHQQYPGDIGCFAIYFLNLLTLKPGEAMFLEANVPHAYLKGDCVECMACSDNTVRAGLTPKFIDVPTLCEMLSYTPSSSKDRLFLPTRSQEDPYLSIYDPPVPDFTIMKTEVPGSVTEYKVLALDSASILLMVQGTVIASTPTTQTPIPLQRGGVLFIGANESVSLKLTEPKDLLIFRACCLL
#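 Technique: Diaphorase-driven resazurin-to-resorufin fluorescence, excitation 544, emission 590 nm | Assay system: Human PMI in coupled enzyme assay | Times: Enzyme reaction with compound 20 min at room temperature | Medium: HEPES-buffered pH 7.4 with magnesium and detergent | Reagent: Mannose-6-phosphate 1.0 mM (near-saturating) plus 0.22 mM NADP+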
# HCT116 PTEN-null – PTEN-deleted cell growth suppression; HCT116 PTEN-null viability, CellTiter-Glo, 60 h; active compounds read low; viability, % at 10 µM; 140,000 compounds, 1.2% hits;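 active means viability at or below a set limit, 4 SD under the median of all tested compounds, cut at about 3.7% in these data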;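 further: PTEN knockout HCT116 line with beta catenin targeted HCT116 as companion control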
# PMI act – activators of human phosphomannose isomerase; P34949; purified human PMI, coupled resazurin fluorescence, 20 min; active compounds read high; 1 = vehicle control, 0 substrate-free wells; activation factor at 20 µM; 190,000 compounds, 0.005% hits;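 active means activation factor of 2 or more at 20 µM, relative to plate controls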
# Lmaj promast – inhibitors of Leishmania major promastigote growth; Leishmania major promastigotes, resazurin fluorescence viability; inhibition, % at 10 µM; 200,000 compounds, 9% hits; in the data active means inhibition above about 50%;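 further: promastigotes grown with compound for 44 hours at 28 °C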
# A number is an active result; i = inactive; nt = no result given. This is a sample that favours compounds with a hit; in the whole collection about 9.6% have one here.
SMILES,HCT116 bCat-KO,PMI act hi M6P,HCT116 PTEN-null,PMI act,Lmaj promast
CN(C)c1ccc(N=C/C=C2/N(C)c3ccccc3C2(C)C)cc1,i,i,i,i,90
CC(Oc1ccc(Cl)cc1Cl)C(=O)NNC(=O)C(=O)N1CCCCC1 (stereo not given),i,i,i,i,60.4
CC1=NN(c2ccc([N+](=O)[O-])cc2)C(=O)/C1=C\N(C)C,i,i,i,i,i
COC(=O)NCCOc1cc(C)ccc1C,i,i,i,i,i
CCC(=O)NC(c1ccc(OC)cc1)c1cc(Cl)c2cccnc2c1O (stereo not given),nt,nt,nt,nt,98.2
Nc1nc(-c2ccc3c(c2)CCC(=O)N3)cs1,nt,i,nt,i,i
CN1CCN(CCCNC(=O)c2cc3c(=O)n(C)c4ccccc4c3s2)CC1,i,i,i,i,97.8
OCC1(Cc2ccccc2)CCCN(Cc2ccn[nH]2)C1 (stereo not given),nt,i,nt,i,i
COc1ccc(-c2nc3ccccn3c2/N=C/c2ccc(OC)c(OC)c2)cc1O,i,i,i,i,60
COc1ccc(OC)c(S(=O)(=O)Nc2c(C)cccc2C)c1,nt,i,nt,i,i
CN(Cc1ccccc1)C(=O)CN1CCN(C(c2ccccc2)c2ccccc2)CC1,nt,i,nt,i,i
COc1cccc(C(=O)C2CCCN(Cc3cccn3-c3cccnc3)C2)c1 (stereo not given),nt,i,nt,i,89
Cc1cccc(-n2c(CNC(=O)c3ccccc3)nnc2SCC(=O)Nc2nccs2)c1,i,i,i,i,i
CC1CCN(CCc2nc3cc(NS(=O)(=O)c4ccccc4)ccc3n2C)CC1,i,i,i,i,i
CCCSc1nc(N)nc(-c2cccs2)c1C#N,i,i,i,i,i
Cc1cccc2nc(CSc3nc4ccccc4o3)cn12,i,i,i,i,64
Cc1ccc(S(=O)(=O)NCC2(c3ccccc3)CCOCC2)cc1,nt,i,nt,i,i
Cc1ccc(S(=O)(=O)CCC(=O)NCc2ccccc2)cc1,i,i,i,i,57
Cc1ccc(-c2nc(CSCC(=O)NCCCN3CCOCC3)c(C)o2)cc1,i,i,i,i,53
Cc1cc(C(=O)OCC(=O)Nc2ccccc2[N+](=O)[O-])c2ccccc2n1,i,i,i,i,i
Cc1ncc(CO)c(/C=N/NC(=O)c2cc(Br)ccc2O)c1O,nt,i,nt,i,i
NC(=O)CC[C@H](NC(=O)c1ccc(F)cc1)C(=O)OCC(=O)NCc1ccc(F)cc1,nt,i,nt,i,i
O=C(Nc1cccc(F)c1)C1CCN(C(=O)c2ccccc2Cl)CC1,i,i,i,i,i
COc1ccccc1C(C)NCC(=O)Nc1ccccc1C(F)(F)F (stereo not given),i,i,i,i,60
Cn1c(SCC(=O)NCCN2C(=O)CSC2=O)nnc1-c1ccccc1,i,i,i,i,56
SMILES,HCT116 bCat-KO,PMI act hi M6P,HCT116 PTEN-null,PMI act,Lmaj promast
C=CCc1ccccc1OCC(O)CN1CCN(C(=O)OCC)CC1 (stereo not given),i,i,i,i,68
C/C(=N/NC(=O)Nc1ccccc1)c1ccc(C)cc1,i,i,i,i,50.7
CC1(C)Cc2c(ccc3ccccc23)C(=O)N1,i,i,i,i,i
CCOc1ccc(C(=O)NC(=S)Nc2ncccc2C)cc1[N+](=O)[O-],2.8,i,3.3,i,i
CC1=C(C(=O)Nc2ccccc2)C2(CCCCC2)C(C(N)=O)C(=S)N1 (stereo not given),i,i,i,i,i
Cc1ccc(OCC(=O)N2CCC(N3CCCCCC3)CC2)cc1,i,i,i,i,86.9
COc1cc(/C=N/Nc2ccc3ccccc3c2)ccc1OC(=O)c1ccco1,i,i,i,i,87.8
O=C(Nc1nc(-c2nc3ccccc3s2)cs1)c1ccc(S(=O)(=O)N2CCOCC2)cc1,i,i,i,i,52.2
COc1ccc(C2CC(c3cccs3)=NN2c2ccc(C=O)cc2)cc1 (stereo not given),i,i,i,i,92.2

# From PubChem
